Measurements: PMC10925991 (Heliyon, 2024)

Assays:
[1] = tested on: MCF-7 breast adenocarcinoma cells; experiment: MTT anti-proliferative assay, MCF-7; assay type: cell-based; conditions: Homo sapiens, MCF7, 48 h, read-out: IC50 (μM) ± SD MCF-7
[2] = tested on: RPE-1 human normal Retina pigmented epithelium cells; experiment: MTT anti-proliferative assay, RPE-1; assay type: cell-based; conditions: RPE-1, 48 h, read-out: IC50 (μM) ± SD RPE-1
Summary of the method: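 RPE-1 cells were grown at 37 °C (5% CO₂, humidified) in RPMI-1640 with 10% heat-inactivated FBS and 100 U/mL penicillin/streptomycin. After 24 h, the medium was changed to serum-free, and serial dilutions of test compound in DMSO were added for 48 h. MTT solution (2.5 mg/mL) was then added for 4 h, formazan was dissolved in DMSO, and A590 was read. Triplicates were repeated on three days. % cytotoxicity = (1 − As/Ab) × 100, from which IC50 was derived.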

Row | SMILES | IC50 [1] [µM] | IC50 [2] [µM]
1 | O=c1[nH]c(=S)[nH]c2nc(-c3ccccc3)cc(-c3ccc4ccccc4n3)c12 [Compound 1, 7-phenyl-5-(quinolin-2-yl)-2-thioxo-2,3-dihydropyrido[2,3-d] pyrimidin-4(1H)-one] | 45.5 ± 2.5 | 54.2 ± 2.3
2 | CSc1nc2nc(-c3ccccc3)cc(-c3ccc4ccccc4n3)c2c(=O)[nH]1 [Compound 2, 2-(methylthio)-7-phenyl-5-(quinolin-2-yl) pyrido [2,3-d] pyrimidin-4(3H)-one] | 43.2 ± 2.2 | 52.6 ± 1.9
3 | O=c1c2c(-c3ccc4ccccc4n3)cc(-c3ccccc3)nc2nc2n(-c3ccccc3)nc(-c3ccccc3)n12 [Compound 5a, 1,3,8-triphenyl-6-(quinolin-2-yl) pyrido [2,3-d] [1,2,4] triazolo[4,3-a] pyrimidin-5(1H)-one] | 15.1 ± 2.3 | 26.4 ± 1.4
4 | CS(=O)(=O)c1nc2nc(-c3ccccc3)cc(-c3ccc4ccccc4n3)c2c(=O)[nH]1 [Compound 6, 2-(methylsulfonyl)-7-phenyl-5-(quinolin-2-yl) pyrido [2,3-d] pyrimidin-4(3H)-one] | 37.8 ± 1.4 | 47.3 ± 1.7
5 | O=c1[nH]c(N2CCNCC2)nc2nc(-c3ccccc3)cc(-c3ccc4ccccc4n3)c12 [Compound 7a, 7-phenyl-2-(piperazin-1-yl)-5-(quinolin-2-yl) pyrido [2,3-d] pyrimidin-4(3H)-one] | 31.2 ± 1.8 | 42.1 ± 1.9
6 | O=c1[nH]c(N2CCOCC2)nc2nc(-c3ccccc3)cc(-c3ccc4ccccc4n3)c12 [Compound 7b, 2-morpholino-7-phenyl-5-(quinolin-2-yl) pyrido [2,3-d] pyrimidin-4(3H)-one] | 32.5 ± 1.3 | 43.5 ± 1.5
7 | O=C(O)c1ccccc1Nc1nc2nc(-c3ccccc3)cc(-c3ccc4ccccc4n3)c2c(=O)[nH]1 [Compound 8, 2-((4-oxo-7-phenyl-5-(quinolin-2-yl)-3,4-dihydropyrido[2,3-d]pyrimidin-2-yl)amino) benzoic acid] | 35.4 ± 1.1 | 45.2 ± 1.5
8 | O=c1c2ccccc2[nH]c2nc3nc(-c4ccccc4)cc(-c4ccc5ccccc5n4)c3c(=O)n12 [Compound 9, 2-phenyl-4-(quinolin-2-yl)-5H-pyrido [2′,3':4,5] pyrimido [2,1-b] quinazoline-5,7(12H)-dione] | 8.1 ± 2.1 | 21.2 ± 1.1
9 | O=c1c2ccccc2nc2n1c1nc(-c3ccccc3)cc(-c3ccc4ccccc4n3)c1c1nc3ccccc3c(=O)n12 [Compound 16, 8-phenyl-6-(quinolin-2-yl)-11H,18H-pyrido [3′,2':5,6] pyrimido [2,1-b:4,3-b'] diquinazoline-11,18-dione] | 6.2 ± 1.3 | 17.5 ± 1.8
10 | COc1cccc2c1C(=O)c1c(O)c3c(c(O)c1C2=O)C[C@@](O)(C(=O)CO)C[C@@H]3O[C@H]1C[C@H](N)[C@H](O)[C@H](C)O1 [Doxorubicin, reference compound] | 10.5 ± 2.2 | 30.1 ± 3.1

Further lines, with some results ahead:

Row | IC50 [1] [µM] | SMILES | IC50 [2] [µM]
11 | 40.1 ± 2.3 | CSc1nc(Cl)c2c(-c3ccc4ccccc4n3)cc(-c3ccccc3)nc2n1 [Compound 10, 4-chloro-2-(methylthio)-7-phenyl-5-(quinolin-2-yl) pyrido[2,3-d] pyrimidine] | 50.4 ± 1.8
12 | 29.5 ± 1.5 | NNc1nc(NN)c2c(-c3ccc4ccccc4n3)cc(-c3ccccc3)nc2n1 [Compound 11, 2,4-dihydrazinyl-7-phenyl-5-(quinolin-2-yl) pyrido [2,3-d] pyrimidine] | 40.1 ± 1.6
13 | 23.9 ± 2.1 | c1ccc(Nc2nc(Nc3ccccc3)c3c(-c4ccc5ccccc5n4)cc(-c4ccccc4)nc3n2)cc1 [Compound 13a, N^2, N^4,7-triphenyl-5-(quinolin-2-yl) pyrido [2,3-d] pyrimidine-2,4-diamine] | 34.7 ± 1.3
14 | 21.8 ± 2.2 | Clc1ccc(Nc2nc(Nc3ccc(Cl)cc3)c3c(-c4ccc5ccccc5n4)cc(-c4ccccc4)nc3n2)cc1 [Compound 13b, N^2, N^4-bis(4-chlorophenyl)-7-phenyl-5-(quinolin-2-yl) pyrido [2,3-d] pyrimidine-2,4-diamine] | 32.4 ± 1.7
15 | 22.5 ± 2.3 | COc1ccc(Nc2nc(Nc3ccc(OC)cc3)c3c(-c4ccc5ccccc5n4)cc(-c4ccccc4)nc3n2)cc1 [Compound 13c, N^2, N^4-bis(4-methoxyphenyl)-7-phenyl-5-(quinolin-2-yl) pyrido [2,3-d] pyrimidine-2,4-diamine] | 33.2 ± 1.4
16 | 18.7 ± 1.9 | c1ccc(-c2cc(-c3ccc4ccccc4n3)c3c(N4CCNCC4)nc(N4CCNCC4)nc3n2)cc1 [Compound 14a, 7-phenyl-2,4-di (piperazin-1-yl)-5-(quinolin-2-yl) pyrido [2,3-d] pyrimidine] | 28.1 ± 1.6
17 | 19.2 ± 1.5 | c1ccc(-c2cc(-c3ccc4ccccc4n3)c3c(N4CCOCC4)nc(N4CCOCC4)nc3n2)cc1 [Compound 14b, 4,4'-(7-phenyl-5-(quinolin-2-yl)pyrido [2,3-d]pyrimidine-2,4-diyl) dimorpholine] | 29.3 ± 1.1
18 | 27.1 ± 1.2 | O=C(O)c1ccccc1Nc1nc(Nc2ccccc2C(=O)O)c2c(-c3ccc4ccccc4n3)cc(-c3ccccc3)nc2n1 [Compound 15, 2,2'-((7-phenyl-5-(quinolin-2-yl)pyrido [2,3-d]pyrimidine-2,4-diyl)bis(azanediyl)) dibenzoic acid] | 38.2 ± 1.1
19 | 31 | CNC(=O)c1cc(Oc2ccc(NC(=O)Nc3ccc(Cl)c(C(F)(F)F)c3)cc2)ccn1 [Sorafenib, reference compound] | 
20 | 136 | CS(=O)(=O)CCNCc1ccc(-c2ccc3ncnc(Nc4ccc(OCc5cccc(F)c5)c(Cl)c4)c3c2)o1 [lapatinib, reference compound] | 
